Reference: ChEMBL document CHEMBL1687700, “Discovery of an Orally Efficacious Imidazo[5,1-f][1,2,4]triazine Dual Inhibitor of IGF-1R and IR” (ACS Med Chem Lett, 2010)
Blank lines part the entries; values can stand above or below the compound they belong to.

Legend:
[1] = (§1) Oral bioavailability in CD-1 mouse at 25 mg/kg, po administered as single dose; type: ADME, organism-based; conditions: CD-1, mouse, in vivo
[2] = Clearance in CD-1 mouse at 5 mg/kg, iv administered as single dose; type: ADME, organism-based; set-up: dose 5 mg/kg, route intravenous; conditions: in vivo
[3] = Volume of distribution at steady state in CD-1 mouse at 5 mg/kg, iv administered as single dose; type: ADME, organism-based; set-up: dose 5 mg/kg, route intravenous; conditions: in vivo, read-out: Vdss
[4] = Cmax in CD-1 mouse plasma at 25 mg/kg, po administered as single dose; type: ADME, organism-based; set-up: dose 25 mg/kg, route oral
[5] = Permeability of the compound by PAMPA assay at pH 7.4; type: ADME; conditions: read-out: permeability
Procedure, shortened: (§2)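 Parallel artificial membrane permeability assay run at pH 5.0 and pH 7.4; permeability reported in nm/s.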

[6] = Permeability of the compound by PAMPA assay at pH 5.0; type: ADME; conditions: read-out: permeability; procedure, shortened: as §2
Mus musculus = assay: as §1; type: ADME, organism-based; conditions: mouse, in vivo
[7] = Genotoxicity in Salmonella Typhimurium by Ames test in presence of S9 liver microsomes; type: toxicity, Microsome; conditions: salmonella enterica subsp. enterica serovar typhimurium
[8] = Cmax in Sprague-Dawley rat at 25 mg/kg, po administered as single dose; type: ADME, organism-based; set-up: dose 25 mg/kg, route oral; conditions: in vivo
[9] = AUC in Sprague-Dawley rat at 25 mg/kg, po administered as single dose; type: ADME, organism-based; set-up: dose 25 mg/kg, route oral; conditions: plasma
Procedure, shortened: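 Single oral dose of 25 mg/kg, given as the free base in 50:50 PEG-400:25 mM tartaric acid, to female rats. Plasma AUC (ng h/mL) is reported as the median. Clearance parameters come from a separate 5 mg/kg iv dose.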

[10] = Extraction ratio of hepatic clearance to hepatic blood flow in human microsomes; type: ADME, Microsome; conditions: liver microsomes
[11] = Antiproliferative activity against human GEO cells expressing IGF-1R assessed as intracellular ATP content after 3 days by Cell Titre-Glo luminescent assay; type: functional, cell-based; conditions: 72 h
[12] = target: Insulin-like growth factor 1 receptor (Homo sapiens, UniProt P08069); assay: Inhibition of auto-phosphorylation of human IGF1R expressed in mouse NIH-3T3 cells after 2 hrs by luminometry; type: cell-based, NIH3T3
Cytochrome P450 1A2 = target: T1, Cytochrome P450 1A2 (Homo sapiens, UniProt P05177); assay: Inhibition of CYP1A2; type: ADME
T1 sequence (P05177 whole entry): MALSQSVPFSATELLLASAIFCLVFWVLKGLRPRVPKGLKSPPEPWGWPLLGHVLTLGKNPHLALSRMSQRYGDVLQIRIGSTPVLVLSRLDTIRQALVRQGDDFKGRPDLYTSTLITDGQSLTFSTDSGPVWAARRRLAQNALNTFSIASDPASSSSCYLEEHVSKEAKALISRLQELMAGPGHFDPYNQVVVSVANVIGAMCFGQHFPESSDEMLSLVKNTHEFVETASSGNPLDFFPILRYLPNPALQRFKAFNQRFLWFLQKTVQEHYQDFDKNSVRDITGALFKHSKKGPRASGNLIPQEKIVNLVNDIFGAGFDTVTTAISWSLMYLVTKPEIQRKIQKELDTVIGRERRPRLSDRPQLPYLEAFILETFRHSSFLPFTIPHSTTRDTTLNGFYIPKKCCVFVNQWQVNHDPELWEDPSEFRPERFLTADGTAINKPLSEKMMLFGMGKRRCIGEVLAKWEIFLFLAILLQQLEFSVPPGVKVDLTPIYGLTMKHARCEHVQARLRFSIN

[13] = Oral bioavailability in Sprague-Dawley rat at 25 mg/kg administered as single dose; type: ADME, organism-based; conditions: in vivo
[14] = Genotoxicity in Salmonella Typhimurium by Ames test in absence of S9 liver microsomes; type: toxicity, Microsome; conditions: salmonella enterica subsp. enterica serovar typhimurium
[15] = Antiproliferative activity against human GEO cells expressing IR assessed as intracellular ATP content after 3 days by Cell Titre-Glo luminescent assay; type: functional, cell-based; conditions: 72 h
[16] = Clearance in Sprague-Dawley rat at 5 mg/kg, iv administered as single dose; type: ADME, organism-based; set-up: dose 5 mg/kg, route intravenous; conditions: in vivo
Procedure, shortened: (§3)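 Single 5 mg/kg iv dose used to derive clearance and Vss; median values reported per species (female rat, male rhesus monkey).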

Cytochrome P450 2D6 = Cytochrome P450 2D6 (Homo sapiens, UniProt P10635); assay: Inhibition of CYP2D6; type: ADME
[17] = Extraction ratio of hepatic clearance to hepatic blood flow in mouse microsomes; type: ADME, Microsome; conditions: liver microsomes
Insulin receptor = Insulin receptor (Homo sapiens, UniProt P06213); assay: Inhibition of auto-phosphorylation of human IR expressed in human HepG2 cells after 2 hrs by luminometry; type: cell-based
Rattus norvegicus = species: Rattus norvegicus; assay: Toxicity in rat after 14 days; type: organism-based; conditions: in vivo, 336 h
Cytochrome P450 3A4 = Cytochrome P450 3A4 (Homo sapiens, UniProt P08684); assay: Inhibition of CYP3A4; type: ADME
[18] = Volume of distribution at steady state in Sprague-Dawley rat at 5 mg/kg, iv administered as single dose; type: ADME, organism-based; set-up: dose 5 mg/kg, route intravenous; conditions: in vivo, read-out: Vdss; procedure, shortened: as §3

Sequence of Cytochrome P450 2D6 (P10635 whole entry): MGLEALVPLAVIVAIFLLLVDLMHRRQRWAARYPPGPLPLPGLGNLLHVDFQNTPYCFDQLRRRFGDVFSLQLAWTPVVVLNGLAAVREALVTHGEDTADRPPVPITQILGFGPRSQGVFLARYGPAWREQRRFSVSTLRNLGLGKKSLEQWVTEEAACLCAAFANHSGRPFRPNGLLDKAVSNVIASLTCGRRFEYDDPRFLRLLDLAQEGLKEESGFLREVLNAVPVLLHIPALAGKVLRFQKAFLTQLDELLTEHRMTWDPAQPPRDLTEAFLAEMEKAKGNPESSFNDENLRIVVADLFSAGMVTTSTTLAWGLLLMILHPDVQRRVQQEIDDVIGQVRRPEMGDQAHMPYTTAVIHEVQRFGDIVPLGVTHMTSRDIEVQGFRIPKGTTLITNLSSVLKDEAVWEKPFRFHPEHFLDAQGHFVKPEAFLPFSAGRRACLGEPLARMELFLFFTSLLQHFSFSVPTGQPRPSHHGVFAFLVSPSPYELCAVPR
Sequence of Insulin receptor (P06213 28-758 limits assumed): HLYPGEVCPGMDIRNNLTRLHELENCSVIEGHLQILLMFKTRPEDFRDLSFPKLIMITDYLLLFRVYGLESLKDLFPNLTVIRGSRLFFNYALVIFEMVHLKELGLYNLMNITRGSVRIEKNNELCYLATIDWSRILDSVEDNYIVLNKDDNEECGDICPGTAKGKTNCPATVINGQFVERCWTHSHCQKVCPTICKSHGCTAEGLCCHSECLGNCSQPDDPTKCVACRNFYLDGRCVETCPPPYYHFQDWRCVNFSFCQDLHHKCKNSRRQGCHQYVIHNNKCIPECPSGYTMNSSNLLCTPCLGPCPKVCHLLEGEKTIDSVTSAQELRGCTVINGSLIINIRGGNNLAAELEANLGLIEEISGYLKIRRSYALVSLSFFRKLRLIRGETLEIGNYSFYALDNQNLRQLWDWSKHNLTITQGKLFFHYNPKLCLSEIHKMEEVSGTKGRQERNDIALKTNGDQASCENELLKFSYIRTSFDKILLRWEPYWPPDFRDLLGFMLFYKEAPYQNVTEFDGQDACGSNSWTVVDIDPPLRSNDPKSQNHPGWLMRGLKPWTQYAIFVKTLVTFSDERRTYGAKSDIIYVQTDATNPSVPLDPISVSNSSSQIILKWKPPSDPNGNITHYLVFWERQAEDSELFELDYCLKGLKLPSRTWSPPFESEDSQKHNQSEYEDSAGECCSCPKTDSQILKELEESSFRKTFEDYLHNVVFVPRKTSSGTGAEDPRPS
Sequence of Insulin receptor (P06213 763-1382 limits assumed): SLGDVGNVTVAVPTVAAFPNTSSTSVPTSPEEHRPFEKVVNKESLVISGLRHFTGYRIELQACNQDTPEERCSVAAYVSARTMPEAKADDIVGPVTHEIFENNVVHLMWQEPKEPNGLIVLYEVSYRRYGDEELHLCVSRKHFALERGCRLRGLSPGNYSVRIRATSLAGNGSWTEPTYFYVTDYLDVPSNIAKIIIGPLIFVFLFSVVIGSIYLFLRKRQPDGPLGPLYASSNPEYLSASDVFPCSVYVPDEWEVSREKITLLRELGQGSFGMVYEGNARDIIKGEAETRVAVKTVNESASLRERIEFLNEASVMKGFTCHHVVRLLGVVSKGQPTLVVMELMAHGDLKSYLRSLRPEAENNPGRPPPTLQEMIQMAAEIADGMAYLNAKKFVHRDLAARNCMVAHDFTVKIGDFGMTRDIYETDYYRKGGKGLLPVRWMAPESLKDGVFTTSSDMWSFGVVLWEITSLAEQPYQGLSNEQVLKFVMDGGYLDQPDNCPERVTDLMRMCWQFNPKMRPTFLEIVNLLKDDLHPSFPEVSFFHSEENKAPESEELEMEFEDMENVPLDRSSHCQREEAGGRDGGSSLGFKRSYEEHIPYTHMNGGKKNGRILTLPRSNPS
Sequence of Insulin-like growth factor 1 receptor (P08069 31-736 limits assumed): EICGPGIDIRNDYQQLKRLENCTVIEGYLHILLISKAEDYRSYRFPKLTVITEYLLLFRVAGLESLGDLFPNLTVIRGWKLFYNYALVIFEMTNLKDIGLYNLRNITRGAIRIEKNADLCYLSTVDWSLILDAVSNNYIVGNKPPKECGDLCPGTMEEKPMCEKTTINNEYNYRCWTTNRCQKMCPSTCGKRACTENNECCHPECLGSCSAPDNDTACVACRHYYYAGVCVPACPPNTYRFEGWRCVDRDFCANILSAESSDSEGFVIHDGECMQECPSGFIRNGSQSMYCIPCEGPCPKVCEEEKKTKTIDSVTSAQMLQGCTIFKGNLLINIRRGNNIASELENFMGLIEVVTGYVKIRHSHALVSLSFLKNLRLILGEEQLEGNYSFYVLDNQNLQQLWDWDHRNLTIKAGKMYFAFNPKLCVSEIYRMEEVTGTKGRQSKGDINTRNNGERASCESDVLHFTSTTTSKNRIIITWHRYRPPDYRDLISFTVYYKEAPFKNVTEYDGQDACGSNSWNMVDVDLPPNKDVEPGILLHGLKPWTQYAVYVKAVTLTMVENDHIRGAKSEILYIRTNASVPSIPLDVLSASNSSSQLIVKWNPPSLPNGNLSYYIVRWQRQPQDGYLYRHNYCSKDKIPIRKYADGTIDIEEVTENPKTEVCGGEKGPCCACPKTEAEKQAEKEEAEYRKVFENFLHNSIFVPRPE
Sequence of Insulin-like growth factor 1 receptor (P08069 741-1367 limits assumed): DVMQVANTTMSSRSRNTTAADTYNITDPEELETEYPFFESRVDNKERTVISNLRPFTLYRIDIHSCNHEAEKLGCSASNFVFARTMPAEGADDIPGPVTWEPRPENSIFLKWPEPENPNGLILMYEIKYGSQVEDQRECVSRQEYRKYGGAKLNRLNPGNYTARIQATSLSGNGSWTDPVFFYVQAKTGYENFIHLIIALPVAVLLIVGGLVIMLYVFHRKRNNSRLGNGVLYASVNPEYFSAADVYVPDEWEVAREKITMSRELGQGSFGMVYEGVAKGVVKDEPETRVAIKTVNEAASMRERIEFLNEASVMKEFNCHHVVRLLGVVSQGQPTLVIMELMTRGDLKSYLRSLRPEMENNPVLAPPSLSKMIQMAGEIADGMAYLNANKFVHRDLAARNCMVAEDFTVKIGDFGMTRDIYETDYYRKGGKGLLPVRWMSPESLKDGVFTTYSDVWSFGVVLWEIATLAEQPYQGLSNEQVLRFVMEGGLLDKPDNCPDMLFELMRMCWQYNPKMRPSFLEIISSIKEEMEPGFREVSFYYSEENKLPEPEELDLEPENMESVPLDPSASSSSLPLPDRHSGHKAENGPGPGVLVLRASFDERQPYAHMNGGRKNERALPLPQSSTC
Sequence of Cytochrome P450 3A4 (P08684 whole entry): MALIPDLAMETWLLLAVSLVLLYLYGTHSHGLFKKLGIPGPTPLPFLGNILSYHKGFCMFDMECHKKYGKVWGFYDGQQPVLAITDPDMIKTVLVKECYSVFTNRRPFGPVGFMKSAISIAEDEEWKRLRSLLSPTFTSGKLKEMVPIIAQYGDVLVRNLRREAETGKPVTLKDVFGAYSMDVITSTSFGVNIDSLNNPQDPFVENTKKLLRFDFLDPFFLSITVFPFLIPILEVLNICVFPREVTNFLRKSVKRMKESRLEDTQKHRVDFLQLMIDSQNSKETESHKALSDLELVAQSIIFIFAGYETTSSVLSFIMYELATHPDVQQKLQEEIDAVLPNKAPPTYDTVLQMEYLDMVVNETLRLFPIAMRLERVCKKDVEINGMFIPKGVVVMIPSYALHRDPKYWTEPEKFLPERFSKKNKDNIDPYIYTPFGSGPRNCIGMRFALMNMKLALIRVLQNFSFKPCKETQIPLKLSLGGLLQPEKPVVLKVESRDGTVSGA

bioavailability [1]: 18% | clearance [2]: 7 mL/min/kg | Vd [3]: 1.2 L/kg | Cmax [4]: 3.1 µM | Papp [5]: 105 ×10⁻⁶ cm/s | Papp [6]: 20.4 ×10⁻⁶ cm/s
Structure (SMILES): Nc1ncnn2c1c(-c1ccc3ccc(-c4ccccc4)nc3c1F)nc2[C@H]1C[C@@H](N2CCN(C=O)CC2)C1

F (Mus musculus): 162% | Cmax [8]: 11.3 µM | AUC [9]: 62400 ng·h/mL | hepatic extraction ratio [10]: 0.55 | clearance [2]: 4 mL/min/kg | Vd [3]: 1 L/kg | IC50 [12]: 17 nM | IC50 (Cytochrome P450 1A2): > 25000 nM | bioavailability [13]: 64% | Cmax [4]: 20.5 µM | Papp [5]: 110 ×10⁻⁶ cm/s | clearance [16]: 4 mL/min/kg | Papp [6]: 109 ×10⁻⁶ cm/s | IC50 (Cytochrome P450 2D6): > 25000 nM | hepatic extraction ratio [17]: 0.43 | IC50 (Insulin receptor): 76 nM | IC50 (Cytochrome P450 3A4): > 25000 nM | Vd [18]: 0.97 L/kg
Structure (SMILES): C[C@]1(O)C[C@@H](c2nc(-c3ccc4ccc(-c5ccccc5)nc4c3F)c3c(N)ncnn32)C1
Activity [7]: Non-toxic | EC50 [11]: 130 nM | Activity [14]: Non-toxic | EC50 [15]: 130 nM | Activity (Rattus norvegicus): Non-toxic

bioavailability [1]: 27% | clearance [2]: 21 mL/min/kg | Vd [3]: 4.9 L/kg | Cmax [4]: 1.9 µM | Papp [5]: 67.2 ×10⁻⁶ cm/s | Papp [6]: 14.5 ×10⁻⁶ cm/s
Structure (SMILES): CN1CCN([C@H]2C[C@@H](c3nc(-c4ccc5ccc(-c6ccccc6)nc5c4F)c4c(N)ncnn43)C2)CC1
